What was measured:
[1] = test system: normal human mammary epithelial HMEC cells; assay: Cell viability; type: cell-based; conditions: 24 h
Procedure, shortened: (§1)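 Cells plated at 10 000 per well and exposed to increasing concentrations of test compound for 24 h. HMEC were cultured per supplier guidance. Viability was read with the ApoTox-Glo viability reagent by fluorescence at 400 nm Ex/505 nm Em. Three replicates; error bars are standard deviation.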

[2] = Parallel Artificial Membrane Permeability Assay; type: in vitro ADME; conditions: pH 5.0 and 6.8, room temperature, ∼4 h; data not shown
Procedure, shortened: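 Test compounds were made up as 10 mM DMSO stocks and filtered (0.2 μm). The assay used stirred PAMPA plates with GIT-0 lipid and an acceptor sink buffer. After permeation, UV spectra from 245 to 498 nm gave relative compound concentrations in the donor and acceptor compartments, from which effective permeability was derived.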

[3] = test system: colorectal carcinoma RKO cells; assay: Cell viability; type: cell-based, human; conditions: 24 h, increasing concentrations
Procedure, shortened: as §1

[4] = test system: pancreatic cancer MiaPaca cells; assay: Cell viability; type: cell-based, human; conditions: 24 h, increasing concentrations
Procedure, shortened: as §1

[5] = molecular target: hnRNP A18 RNA Recognition Motif (RRM) (Homo sapiens, UniProt Q14011); assay: NMR 1H,15N-HSQC chemical shift perturbation; type: binding; conditions: 15N-labeled hnRNP A18 RRM
Procedure, shortened: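 Construct: human hnRNP A18 RRM (residues 1–92), expressed in E. coli BL21(DE3) as a His6-GB1 fusion in M9 medium with 15N-ammonium chloride, induced with 1 mM IPTG for 16 h at 18°C. Purified by denaturing Ni affinity with on-column refolding, then TEV cleavage.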

Glioblastoma D54 cells = assay: Cell viability; type: cell-based, human; conditions: D54, 24 h, increasing concentrations
Procedure, shortened: as §1

hnRNP A18 = molecular target: T1, hnRNP A18 (Homo sapiens, UniProt Q14011); assay: Cellular thermal shift assay; type: cell-based; conditions: read-out: EC50, hnRNP A18 protection from melting; LOX-IM-VI cells over expressing GFP-hnRNP A18; 3 h; 57°C
T1 sequence (Q14011 1-172): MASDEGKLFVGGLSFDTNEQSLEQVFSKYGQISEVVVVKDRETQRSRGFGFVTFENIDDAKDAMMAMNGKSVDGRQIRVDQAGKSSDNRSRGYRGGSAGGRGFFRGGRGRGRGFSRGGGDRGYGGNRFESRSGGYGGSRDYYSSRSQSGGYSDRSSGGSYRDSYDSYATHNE

His-hnRNP A18 [6] = molecular target: T2, His-hnRNP A18 (Homo sapiens, UniProt Q14011); assay: RNA band shift; type: binding; conditions: biotinylated hnRNP A18 RNA consensus motif 1
T2 sequence (Q14011 1-172): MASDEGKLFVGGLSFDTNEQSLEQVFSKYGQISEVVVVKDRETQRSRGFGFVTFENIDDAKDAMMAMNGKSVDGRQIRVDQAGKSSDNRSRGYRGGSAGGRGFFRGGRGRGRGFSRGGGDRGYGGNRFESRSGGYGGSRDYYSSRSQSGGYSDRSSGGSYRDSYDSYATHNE
Procedure, shortened: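 Recombinant full-length human His-hnRNP A18 was expressed in bacteria grown at 30°C. Protein (1 μg) was preincubated 10 min with or without increasing concentrations of test compound. Biotinylated hnRNP A18 motif 1 RNA (51 nt) was then added for 10 min at room temperature. Complexes were resolved on native polyacrylamide gels, transferred to nylon and detected by chemiluminescence with streptavidin-HRP.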

GST-hnRNP A18 = molecular target: T3, GST-hnRNP A18 (UniProt Q14011 1-172); assay: fluorescence anisotropy
T3 sequence: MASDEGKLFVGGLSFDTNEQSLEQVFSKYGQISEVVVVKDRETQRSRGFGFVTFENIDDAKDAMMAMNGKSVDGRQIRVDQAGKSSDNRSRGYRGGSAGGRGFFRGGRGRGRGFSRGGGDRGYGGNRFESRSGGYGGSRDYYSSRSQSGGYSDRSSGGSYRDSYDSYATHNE

His-hnRNP A18 [7] = molecular target: T4, His-hnRNP A18 (human, UniProt Q14011 1-172); assay: EMSA
T4 sequence: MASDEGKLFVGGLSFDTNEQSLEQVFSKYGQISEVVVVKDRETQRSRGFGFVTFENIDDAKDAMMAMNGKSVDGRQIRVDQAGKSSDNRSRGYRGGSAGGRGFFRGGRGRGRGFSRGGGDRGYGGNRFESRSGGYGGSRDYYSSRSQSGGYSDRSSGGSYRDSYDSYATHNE

## Cc1sc(NC(=O)c2ccccc2)nc1OC(=O)c1ccccc1 [VITAS STK508411]
[1]
  toxicity to normal cells: 20–40%
[2]
  effective permeability (Pe): > 20 ×10⁻⁶ cm/s
[3]
  cell viability (relative efficacy): least effective
[4]
  cell viability (relative efficacy): least effective
[5]
  chemical shift perturbations of hnRNP A18 RRM (qualitative): Chemical shift perturbations were observed
Glioblastoma D54 cells
  cell viability (relative efficacy): least effective
hnRNP A18
  EC50: 23.8 µM
His-hnRNP A18 [6]
  hnRNP A18 RNA binding activity / specificity by RNA band shift: specifically bound hnRNP A18

B1: hnRNP A18 motif 1 Fl (ssRNA)
RNA: GCAGAUCCAGGGUGGGAUUUUCUUGAGGAAGUUACAAAUAAGCUUGUUACA
GST-hnRNP A18
  binding result: binds

B2: hnRNP A18 motif 1 Biotin (ssRNA)
RNA: GCAGAUCCAGGGUGGGAUUUUCUUGAGGAAGUUACAAAUAAGCUUGUUACA
His-hnRNP A18 [7]
  binding result: binds
